Test results: ChEMBL document CHEMBL1130151, “Curcumin analogs with altered potencies against HIV-1 integrase as probes for biochemical mechanisms of drug action” (J Med Chem, 1997)

Columns and labels:
[1] = target: T1, Human immunodeficiency virus type 1 integrase (Human immunodeficiency virus 1, UniProt Q7ZJM1); experiment: Inhibition of 3'- processing activity of HIV-1 integrase
In short: (§1)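 Recombinant HIV-1 integrase (200 nM final) preincubated with inhibitor 30 min at 30 °C in buffer (pH 7.2 MOPS, 7.5 mM MnCl2, 10% DMSO, 50 mM NaCl, BSA, reducing agents, glycerol). Then 20 nM 5′-32P-labeled linear oligonucleotide substrate added, reaction run 1 h more. Products resolved on denaturing 20% polyacrylamide/urea gel. IC50 read from plot of concentration versus percent inhibition.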

[2] = target: T1, Human immunodeficiency virus type 1 integrase; experiment: Inhibition of strand transfer activity of HIV-1 integrase; in short: as §1

T1 sequence (Q7ZJM1 whole entry): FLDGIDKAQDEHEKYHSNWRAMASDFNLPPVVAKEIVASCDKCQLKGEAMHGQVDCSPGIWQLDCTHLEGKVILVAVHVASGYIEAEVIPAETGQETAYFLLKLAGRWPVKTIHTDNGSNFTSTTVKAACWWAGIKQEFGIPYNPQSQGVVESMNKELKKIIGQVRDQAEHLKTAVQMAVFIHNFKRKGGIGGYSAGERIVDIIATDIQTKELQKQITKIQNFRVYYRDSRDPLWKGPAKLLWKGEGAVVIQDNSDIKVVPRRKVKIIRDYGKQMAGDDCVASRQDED

IC50 [1] | IC50 [2] | Structure (SMILES)
150 µM | 140 µM | COc1cc(/C=C/C(=O)CC(=O)/C=C/c2ccc(O)c(OC)c2)ccc1O [CURCUMIN]
140 µM | 120 µM | COc1cc(/C=C/C(O)=C/C(=O)/C=C/c2ccc(O)cc2)ccc1O [DEMETHOXYCURCUMIN]
> 300 µM | > 300 µM | COc1cc(CCC(=O)CC(=O)CCc2ccc(O)c(OC)c2)ccc1O [TETRAHYDROCURCUMIN]
9 µM | 4 µM | O=C(/C=C/c1ccc(O)c(O)c1)O[C@H](Cc1ccc(O)c(O)c1)C(=O)O [ROSMARINIC ACID]
6 µM | 3.1 µM | O=C(/C=C/c1ccc(O)c(O)c1)CC(=O)/C=C/c1ccc(O)c(O)c1
18 µM | 9 µM | COc1cc(/C=C/C(=O)CC(=O)/C=C/c2ccc(O)c(O)c2)ccc1O
120 µM | 80 µM | O=C(/C=C/c1ccc(O)cc1)CC(=O)/C=C/c1ccc(O)cc1 [BISDEMETHOXYCURCUMIN]
> 300 µM | > 300 µM | COc1ccc(/C=C/C(=O)CC(=O)/C=C/c2ccc(OC)cc2)cc1
> 300 µM | > 300 µM | O=C(/C=C/c1ccccc1)CC(=O)/C=C/c1ccccc1
